Reference: article PMC8865217 (Journal of natural products, 2021)
≈ marks a conversion by molar mass, not a printed value.

What was measured:
Interconversion = format: physicochemical; conditions: for Relative stability among diastereomers/epimers: hemiaminal equilibrium
[1] = target: Mycobacterial ClpC1-NTD (caseinolytic protein C1 N-terminal domain) (Mycobacterium tuberculosis, UniProt P9WPC9); assay: Binding affinity to ClpC1-NTD by surface plasmon resonance; conditions: SPR, KD = kd/ka, 1:1 Langmuir model
Mycobacterial ClpC1-NTD (caseinolytic protein C1 N-terminal domain), sequence (P9WPC9 2-144): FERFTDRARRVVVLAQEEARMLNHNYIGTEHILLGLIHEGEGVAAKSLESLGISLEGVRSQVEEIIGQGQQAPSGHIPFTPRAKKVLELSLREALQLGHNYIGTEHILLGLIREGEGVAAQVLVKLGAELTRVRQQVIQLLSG
In short: (§1)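 Association (ka) and dissociation (kd) rate constants came from a global fit of double-referenced SPR data to a 1:1 Langmuir model, and KD was calculated as kd/ka. The same procedure was used for the mycobacterial ClpC1 N-terminal domain and for the full-length protein.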

[2] = target: Mycobacterial ClpC1 FL (full-length protein) (Mycobacterium tuberculosis, UniProt P9WPC9); assay: Binding affinity to full-length ClpC1 by surface plasmon resonance; conditions: SPR, KD = kd/ka, 1:1 Langmuir model
Mycobacterial ClpC1 FL (full-length protein), sequence (P9WPC9 whole entry): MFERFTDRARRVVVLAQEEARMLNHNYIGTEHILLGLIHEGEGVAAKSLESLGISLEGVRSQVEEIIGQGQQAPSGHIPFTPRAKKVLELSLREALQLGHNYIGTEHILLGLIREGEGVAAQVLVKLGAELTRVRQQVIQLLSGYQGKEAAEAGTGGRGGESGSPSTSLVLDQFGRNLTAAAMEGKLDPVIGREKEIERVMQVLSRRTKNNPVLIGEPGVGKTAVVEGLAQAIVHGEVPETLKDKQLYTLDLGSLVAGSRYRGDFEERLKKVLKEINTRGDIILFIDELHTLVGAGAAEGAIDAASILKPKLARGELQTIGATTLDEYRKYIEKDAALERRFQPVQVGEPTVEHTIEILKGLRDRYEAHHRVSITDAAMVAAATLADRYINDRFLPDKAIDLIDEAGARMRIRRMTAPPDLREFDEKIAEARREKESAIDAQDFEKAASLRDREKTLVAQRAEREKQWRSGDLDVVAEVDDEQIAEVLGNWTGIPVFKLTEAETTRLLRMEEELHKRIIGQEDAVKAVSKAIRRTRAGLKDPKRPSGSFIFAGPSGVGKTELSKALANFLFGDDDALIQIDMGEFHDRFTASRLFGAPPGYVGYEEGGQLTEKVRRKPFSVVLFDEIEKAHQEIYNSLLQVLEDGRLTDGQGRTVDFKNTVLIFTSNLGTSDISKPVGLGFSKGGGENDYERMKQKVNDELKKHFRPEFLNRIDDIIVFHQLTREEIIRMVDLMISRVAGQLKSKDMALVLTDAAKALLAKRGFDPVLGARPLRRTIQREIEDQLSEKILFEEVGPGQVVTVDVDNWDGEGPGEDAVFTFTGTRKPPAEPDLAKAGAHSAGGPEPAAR
In short: as §1

M. tuberculosis [3] = assay: MIC against M. tuberculosis, microplate Alamar Blue assay; format: cell-based; conditions: Mycobacterium tuberculosis, read-out: MIC value (anti-Mtb)
M. tuberculosis [4] = conditions: previous study; cited from earlier work

Compound	Relative stability among diastereomers/epimers (Interconversion)	Kd [1] [nM]	Kd [2] [nM]	other results
C/C=C/C[C@@H]1NC(=O)[C@H](CC(C)C)N2C(=O)[C@H](C[C@@H](C)[C@@H]2O)N(C)C(=O)[C@H](C)NC(=O)[C@H](Cc2ccc(O)c([N+](=O)[O-])c2)NC(=O)[C@H](CC(C)C)N(C)C(=O)[C@H](Cc2cn(C(C)(C)[C@H]3CO3)c3ccccc23)NC1=O [rufomycin 7]	most unstable diastereomer			Epimerization to rufomycin 6 (Interconversion; quickly, during concentration): ~ 50%
CC=CCC1NC(=O)C(CC(C)C)N2C(=O)C(CC(C)C2OCCCC)N(C)C(=O)C(C)NC(=O)C(Cc2ccc(O)c([N+](=O)[O-])c2)NC(=O)C(CC(C)C)N(C)C(=O)C(Cc2cn(C(C)(C)C(O)CCl)c3ccccc23)NC1=O (stereo not drawn) [rufomycinSS 2]		27	29	
C/C=C/C[C@@H]1NC(=O)[C@H](CC(C)C)N2C(=O)[C@H](C[C@@H](C)[C@H]2OCCCC)N(C)C(=O)[C@H](C)NC(=O)[C@H](Cc2ccc(O)c([N+](=O)[O-])c2)NC(=O)[C@H](CC(C)C)N(C)C(=O)[C@H](Cc2cn(C(C)(C)C(O)CCl)c3ccccc23)NC1=O (stereo partly drawn) [rufomycinSS 3]		211	171	MIC (M. tuberculosis [3]): 4.3 µM (≈ 4.88 µg/mL)
C/C=C/C[C@@H]1NC(=O)[C@H](CC(C)C)N2C(=O)[C@H](C[C@H](C)[C@H]2O)N(C)C(=O)[C@H](C)NC(=O)[C@H](Cc2ccc(O)c([N+](=O)[O-])c2)NC(=O)[C@H](CC(C)C)N(C)C(=O)[C@H](Cc2cn(C(C)(C)[C@H]3CO3)c3ccccc23)NC1=O [rufomycin 4]				MIC value (anti-Mtb) (M. tuberculosis [4]): ~ 0.020 μM
CC=CCC1NC(=O)C(CC(C)C)N2C(=O)C(CC(C)C2OCCCC)N(C)C(=O)C(C)NC(=O)C(Cc2ccc(O)c([N+](=O)[O-])c2)NC(=O)C(CC(C)C)N(C)C(=O)C(Cc2cn(C(C)(C)C(O)CCl)c3ccccc23)NC1=O (stereo not drawn) [rufomycinSS 1]		602	724	
C/C=C/C[C@@H]1NC(=O)[C@H](CC(C)C)N2C(=O)[C@H](C[C@@H](C)[C@H]2O)N(C)C(=O)[C@H](C)NC(=O)[C@H](Cc2ccc(O)c([N+](=O)[O-])c2)NC(=O)[C@H](CC(C)C)N(C)C(=O)[C@H](Cc2cn(C(C)(C)[C@H]3CO3)c3ccccc23)NC1=O [rufomycin 6]	more stable epimer			Conversion to rufomycin 7 (Interconversion; slow conversion under aqueous conditions): ~ 5%
